Measured values published in ChEMBL document CHEMBL1255268, “Antimicrobial activities of Ceftaroline and ME1036 tested against clinical strains of community-acquired methicillin-resistant Staphylococcus aureus” (2008).
Converted amounts (≈) assume the structure as drawn.

Legend:
Type in all cases: functional
[1] = system: Staphylococcus aureus; assay: Antimicrobial activity against community-acquired methicillin resistant Staphylococcus aureus expressing PVL and mec type IV gene by broth microdilution method
Method in brief: (§1)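 Reference broth microdilution MICs per CLSI, with CLSI interpretive criteria (M100-S17) used for susceptible/resistant categories. Panel: 152 CA-MRSA clinical isolates from human infections, collected 2000–2005 at 47 US medical centres. Strains typed by multiplex PCR for SCCmec type (mecA as internal control), with products run on 2% agarose in Tris-acetate-EDTA and stained with ethidium bromide.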

[2] = system: Staphylococcus aureus; assay: Antimicrobial activity against community-acquired methicillin resistant Staphylococcus aureus expressing PVL gene and mec type IV gene assessed as susceptible strains by broth microdilution method; method in brief: as §1
[3] = system: Staphylococcus aureus; assay: Antimicrobial activity against community-acquired methicillin resistant Staphylococcus aureus expressing PVL and mec type IV gene assessed as resistant strains by broth microdilution method; method in brief: as §1

SMILES	MIC50 [1] [µg/mL]	MIC90 [1] [µg/mL]	Activity [2] [%]	Activity [3] [%]	MIC [1] [µg/mL]
CC[C@H]1OC(=O)[C@H](C)[C@@H](O[C@H]2C[C@@](C)(OC)[C@@H](O)[C@H](C)O2)[C@H](C)[C@@H](O[C@@H]2O[C@H](C)C[C@H](N(C)C)[C@H]2O)[C@](C)(O)C[C@@H](C)C(=O)[C@H](C)[C@@H](O)[C@]1(C)O [ERYTHROMYCIN]	> 8	> 8	1.3	98	
CN[C@H](CC(C)C)C(=O)N[C@H]1C(=O)N[C@@H](CC(N)=O)C(=O)N[C@H]2C(=O)N[C@H]3C(=O)N[C@H](C(=O)N[C@H](C(=O)O)c4cc(O)cc(O)c4-c4cc3ccc4O)[C@H](O)c3ccc(c(Cl)c3)Oc3cc2cc(c3O[C@@H]2O[C@H](CO)[C@@H](O)[C@H](O)[C@H]2O[C@H]2C[C@](C)(N)[C@H](O)[C@H](C)O2)Oc2ccc(cc2Cl)[C@H]1O [VANCOMYCIN]	1 (≈ 0.69 µM)	1 (≈ 0.69 µM)	100	0	
CCCCCCCCCC(=O)N[C@@H](Cc1c[nH]c2ccccc12)C(=O)N[C@H](CC(N)=O)C(=O)N[C@@H](CC(=O)O)C(=O)N[C@@H]1C(=O)NCC(=O)N[C@@H](CCCN)C(=O)N[C@@H](CC(=O)O)C(=O)N[C@H](C)C(=O)N[C@@H](CC(=O)O)C(=O)NCC(=O)N[C@H](CO)C(=O)N[C@@H]([C@H](C)CC(=O)O)C(=O)N[C@@H](CC(=O)c2ccccc2N)C(=O)O[C@@H]1C	0.25 (≈ 0.154 µM)	0.5 (≈ 0.309 µM)	100	0	0.25 (≈ 0.154 µM)
CO/N=C(\C(=O)N[C@@H]1C(=O)N2C(C(=O)O)=C(CSc3nc(=O)c(O)nn3C)CS[C@H]12)c1csc(N)n1 [CEFTRIAXONE]	32 (≈ 57.7 µM)	> 32	0	98.7	
CC(=O)NC[C@H]1CN(c2ccc(N3CCOCC3)c(F)c2)C(=O)O1 [LINEZOLID]	2 (≈ 5.93 µM)	2 (≈ 5.93 µM)	100		
C[C@@H](O)[C@H]1C(=O)N2C(C(=O)[O-])=C(c3cn4cnc(C(=O)c5ccc[n+](CC(N)=O)c5)c4s3)[C@H](C)[C@H]12	0.12 (≈ 0.242 µM)	0.25 (≈ 0.505 µM)			
CCC[C@@H]1C[C@@H](C(=O)N[C@@H]([C@H]2O[C@H](SC)[C@H](O)[C@@H](O)[C@H]2O)[C@H](C)Cl)N(C)C1 [CLINDAMYCIN]	≤ 0.25	≤ 0.25	100	0	≤ 0.25
C[C@H]1COc2c(N3CCN(C)CC3)c(F)cc3c(=O)c(C(=O)O)cn1c23.C[C@H]1COc2c(N3CCN(C)CC3)c(F)cc3c(=O)c(C(=O)O)cn1c23.O [LEVOFLOXACIN]	0.25	0.5	92.8	7.2	
C[C@@H](O)[C@H]1C(=O)N2C(C(=O)O)=C(S[C@@H]3CN[C@H](C(=O)N(C)C)C3)[C@H](C)[C@H]12 [MEROPENEM]	2 (≈ 5.22 µM)	2 (≈ 5.22 µM)	98	0	
C[C@@H](O)[C@H]1C(=O)N2C(C(=O)O)=C(SCCNC=N)C[C@H]12 [IMIPENEM ANHYDROUS]	≤ 0.5	≤ 0.5	100	0	≤ 0.5
CN(C)[C@@H]1C(O)=C(C(N)=O)C(=O)[C@@]2(O)C(O)=C3C(=O)c4c(O)cccc4[C@@](C)(O)[C@H]3C[C@@H]12 [TETRACYCLINE]	≤ 0.5	≤ 0.5	94.7	4.6	≤ 0.5
